Measurements published in ChEMBL document CHEMBL4152289, “Novel 8-nitroquinolin-2(1H)-ones as NTR-bioactivated antikinetoplastid molecules: Synthesis, electrochemical and SAR study” (Eur J Med Chem, 2018).
Each block holds one compound with its values, some of them ahead of it.

Columns and labels:
[1] = Electrochemical behavior of the compound assessed as redox potential corrected toward normal hydrogen electrode at 10^-3 mol/L by cyclic voltammetry; settings: 1000 µM
Leishmania infantum = assay: microbe, parasite or virus in culture; assay type: functional, organism-based; settings: MHOM/MA/67/ITMAP-263, 48 h
[2] = system: Trypanosoma brucei brucei; assay: Antitrypanosomal activity against trypomastigote stage of Trypanosoma brucei brucei AnTat 1.9 assessed as decrease in parasite viability after 69 hrs by Alamar Blue assay; assay type: functional, organism-based; settings: AnTat 1.9, 69 h
HepG2 [3] = assay: Cytotoxicity against human HepG2 cells assessed as decrease in cell viability after 72 hrs by MTT assay; settings: hepg2, 72 h
serum albumin [4] = target: T1, serum albumin (Homo sapiens, UniProt P02768); assay: Binding affinity to human serum albumin after 4 hrs by LC-MS method; assay type: ADME; settings: read-out: PB (converted)
T1 sequence (P02768 whole entry): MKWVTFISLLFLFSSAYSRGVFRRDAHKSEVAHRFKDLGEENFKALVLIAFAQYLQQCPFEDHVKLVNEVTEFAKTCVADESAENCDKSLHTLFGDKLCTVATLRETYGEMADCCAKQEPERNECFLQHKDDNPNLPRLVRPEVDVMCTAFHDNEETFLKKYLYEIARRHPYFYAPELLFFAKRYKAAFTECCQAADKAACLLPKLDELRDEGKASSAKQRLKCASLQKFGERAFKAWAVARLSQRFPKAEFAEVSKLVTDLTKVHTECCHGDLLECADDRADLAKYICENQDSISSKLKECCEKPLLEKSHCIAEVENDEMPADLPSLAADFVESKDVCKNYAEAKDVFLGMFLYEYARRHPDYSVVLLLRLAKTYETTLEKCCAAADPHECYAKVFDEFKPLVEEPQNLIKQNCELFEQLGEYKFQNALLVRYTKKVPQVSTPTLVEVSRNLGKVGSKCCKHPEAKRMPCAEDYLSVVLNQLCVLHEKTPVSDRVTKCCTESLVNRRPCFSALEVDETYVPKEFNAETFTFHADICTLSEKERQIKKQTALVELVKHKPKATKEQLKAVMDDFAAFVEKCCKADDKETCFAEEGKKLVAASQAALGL

Albumin = Albumin (Homo sapiens, UniProt P02768); assay: (§1) Binding affinity to human serum albumin assessed as fraction unbound after 4 hrs by LC-MS method; assay type: ADME; settings: isolated protein, 4 h
Sequence of Albumin (P02768 whole entry): as above

serum albumin [5] = target: T1, serum albumin; assay: as §1; assay type: ADME; settings: human serum albumin
THP-1 = assay: Cytotoxicity against human THP1 cells assessed as decrease in cell viability after 72 hrs by MTT assay; assay type: cell-based; settings: thp-1, 72 h
How it was run: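 PMA-differentiated THP-1 (50 ng/mL final), 10⁶ cells/mL in complete RPMI, 48 h. Compounds in DMSO (<0.5% v/v) for 72 h at 37 °C. MTT 0.5 mg/mL for 2 h, formazan dissolved in DMSO, A570 with 630 nm reference. Viability expressed as percent of untreated control; doxorubicin as positive control; 50% cytotoxic concentration from dose–response curve.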

Leishmania donovani [6] = assay: Antileishmanial activity against amastigote stage of Leishmania donovani MHOM/IN/00/DEVI infected in human THP1 cells assessed as inhibition of parasite infection after 120 hrs by Giemsa staining-based microscopic method; assay type: functional, organism-based; settings: THP-1, 120 h
How it was run: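 THP-1 cells differentiated with PMA (50 ng/mL final), 48 h at 37 °C, 6% CO2, then infected 10:1 with promastigotes acid-primed 24 h at 27 °C in Schneider 20% FCS pH 5.4. After 24 h, compounds in DMSO (<0.5% v/v) added in duplicate for 120 h. Methanol fixation and Giemsa staining; ≥200 cells counted. IC50 is the concentration halving infected macrophages, nonlinear regression, mean of three independent experiments.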

Leishmania donovani [7] = assay: Antileishmanial activity against wild type promastigote stage of Leishmania donovani LdBOB assessed as inhibition of parasite growth after 72 hrs by resazurin assay; assay type: functional, organism-based
How it was run: (§2)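 LdBOB promastigotes (from MHOM/SD/62/1S-CL2D) grown at 26 °C in modified M199. NTR1- and NTR2-overexpressing lines kept in nourseothricin 100 µg/mL. Triplicate 10 mL cultures seeded at 5 × 10⁴ parasites/mL and exposed to drug for 72 h. 50 µM resazurin added, fluorescence (ex 528/em 590 nm) read after 4 h. Background-corrected data fitted to two-parameter EC50 equation. Experiments were run at least twice; values are mean plus standard deviation.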

Leishmania donovani [8] = assay: Antileishmanial activity against promastigote stage of Leishmania donovani LdBOB over-expressing NTR1 assessed as inhibition of parasite growth after 72 hrs by resazurin assay; assay type: functional, organism-based; how it was run: as §2
Leishmania donovani [9] = assay: Antileishmanial activity against promastigote stage of Leishmania donovani LdBOB over-expressing NTR2 assessed as inhibition of parasite growth after 72 hrs by resazurin assay; assay type: functional, organism-based; how it was run: as §2
[10] = system: Trypanosoma brucei brucei; assay: Antitrypanosomal activity against trypomastigote stage of Trypanosoma brucei brucei S427 over-expressing NTR1 assessed as parasite growth inhibition after 72 hrs by haemocytometer; assay type: functional, organism-based; settings: S427, 72 h
[11] = system: Trypanosoma brucei brucei; assay: Antitrypanosomal activity against wild type trypomastigote stage of Trypanosoma brucei brucei S427 assessed as parasite growth inhibition after 72 hrs by haemocytometer; assay type: functional, organism-based; settings: S427, 72 h
Leishmania donovani [12] = assay: Selectivity ratio of IC50 for wild type promastigote stage of Leishmania donovani LdBOB to IC50 for promastigote stage of Leishmania donovani LdBOB over-expressing NTR1; assay type: functional
[13] = Half life in CD1 mouse liver microsomes by LC-MS method; assay type: ADME, microsome
How it was run: (§3)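 Duplicate incubations with female CD-1 mouse microsomes at 37 °C in 50 mM phosphate pH 7.4 with MgCl2 5 mM, NADP 1 mM, G6PDH 0.4 U/mL and glucose-6-phosphate 5 mM. Samples at 0, 5, 10, 20, 30 and 40 min quenched with 4 vol acetonitrile containing internal standard, then LC-MS/MS.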

Salmonella typhimurium [14] = assay: Mutagenicity in Salmonella typhimurium TA97a at […] preincubated for 1 hr with S9 mix followed by addition of molten top agar and measured 48 hrs post dark incubation by Ames test; assay type: toxicity, organism-based; settings: salmonella enterica subsp. enterica serovar typhimurium
Salmonella typhimurium [15] = assay: Mutagenicity in Salmonella typhimurium TA98 at […] preincubated for 1 hr with S9 mix followed by addition of molten top agar and measured 48 hrs post dark incubation by Ames test; assay type: toxicity, organism-based; settings: salmonella enterica subsp. enterica serovar typhimurium
Salmonella typhimurium [16] = assay: Mutagenicity in Salmonella typhimurium TA100 at […] preincubated for 1 hr with S9 mix followed by addition of molten top agar and measured 48 hrs post dark incubation by Ames test; assay type: toxicity, organism-based; settings: salmonella enterica subsp. enterica serovar typhimurium
Salmonella typhimurium [17] = assay: Mutagenicity in Salmonella typhimurium TA102 at […] preincubated for 1 hr with S9 mix followed by addition of molten top agar and measured 48 hrs post dark incubation by Ames test; assay type: toxicity, organism-based; settings: salmonella enterica subsp. enterica serovar typhimurium
HepG2 [18] = assay: Genotoxicity in human HepG2 cells at 1 to 40 uM after 2 to 72 hrs by comet assay; assay type: toxicity, cell-based; settings: hepg2, 40 µM
How it was run: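 Alkaline comet assay in HepG2 cells exposed 2 or 72 h to 1, 10, 20 or 40 µM. Cells embedded in 0.7% low-melting agarose, lysed 18 h at 4 °C at pH 10, electrophoresed 24 min at 0.8 V/cm at pH >13, then SYBR Gold stained. % tail DNA is the median of 200 cells (50 per deposit, 4 deposits). 1 mM methylmethanesulfonate as positive control.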

[19] = Metabolic stability in CD1 mouse liver microsomes at 5 mins by LC-MS method; assay type: ADME, microsome; how it was run: as §3
[20] = Metabolic stability in CD1 mouse liver microsomes at 10 mins by LC-MS method; assay type: ADME, microsome; how it was run: as §3
[21] = Metabolic stability in CD1 mouse liver microsomes at 20 mins by LC-MS method; assay type: ADME, microsome; how it was run: as §3
[22] = Metabolic stability in CD1 mouse liver microsomes at 30 mins by LC-MS method; assay type: ADME, microsome; settings: 0.5 h; how it was run: as §3
[23] = Metabolic stability in CD1 mouse liver microsomes at 40 mins by LC-MS method; assay type: ADME, microsome; how it was run: as §3

SMILES: O=[N+]([O-])c1ccccc1 [NITROBENZENE]
- Activity [1]: -0.85 V
- IC50 (Leishmania infantum): > 100 µM
- IC50 [2]: > 50 µM
- CC50 (HepG2 [3]): > 100 µM

SMILES: NCCOCCOCCNCc1cc(=O)[nH]c2c([N+](=O)[O-])cccc12
- IC50 (Leishmania infantum): > 100 µM
- IC50 [2]: 7.6 µM
- CC50 (HepG2 [3]): > 100 µM

SMILES: CCCCCCCCCCCCCCCCOP(=O)([O-])OCC[N+](C)(C)C [MILTEFOSINE]
- IC50 (Leishmania infantum): 0.8 µM
- CC50 (THP-1): > 40 µM
- IC50 (Leishmania donovani [6]): 5.4 µM

SMILES: Cc1cc([N+](=O)[O-])c2[nH]c(=O)ccc2c1
- Activity [1]: -0.56 V
- IC50 (Leishmania infantum): 23 µM
- IC50 [2]: 2.1 µM
- CC50 (HepG2 [3]): > 100 µM

SMILES: COc1cc([N+](=O)[O-])c2[nH]c(=O)ccc2c1
- Activity [1]: -0.58 V
- IC50 (Leishmania infantum): > 100 µM
- IC50 [2]: > 50 µM
- CC50 (HepG2 [3]): > 100 µM

SMILES: O=c1[nH]c2c([N+](=O)[O-])cccc2cc1Br
- Activity [1]: -0.45 V
- IC50 (Leishmania infantum): 7.1 µM
- IC50 [2]: 1.9 µM
- CC50 (HepG2 [3]): 92 µM
- CC50 (THP-1): 72 µM
- IC50 (Leishmania donovani [6]): 18 µM
- IC50 (Leishmania donovani [7]): 5.9 µM
- IC50 (Leishmania donovani [8]): 0.47 µM
- IC50 (Leishmania donovani [9]): 4.6 µM
- IC50 [10]: 3.9 µM
- IC50 [11]: 17.7 µM
- Ratio IC50 (Leishmania donovani [12]): 10
- t1/2 [13]: > 40 min
- fraction unbound at 4 h (serum albumin [4]): 0.078
- Activity (Salmonella typhimurium [14]; 250 µM): Toxic
- Activity (Salmonella typhimurium [14]; 2500 µM): Toxic
- Activity (Salmonella typhimurium [15]; 250 µM): Toxic
- Activity (Salmonella typhimurium [15]; 2500 µM): Toxic
- Activity (Salmonella typhimurium [16]; 250 µM): Toxic
- Activity (Salmonella typhimurium [16]; 2500 µM): Toxic
- Activity (Salmonella typhimurium [17]; 250 µM): Non-Toxic
- Activity (Salmonella typhimurium [17]; 2500 µM): Toxic
- Activity (HepG2 [18]): Non-Toxic
- Stability [19]: 861 pmol/mL
- Stability [20]: 869 pmol/mL
- Stability [21]: 802 pmol/mL
- Stability [22]: 780 pmol/mL
- Stability [23]: 772 pmol/mL
- logFu (Albumin): -1.11
- fraction unbound at 4 h (serum albumin [5]): 0.078

Now from value to compound, other results behind:

- Activity [1]: -0.46 V
- IC50 (Leishmania infantum): 11 µM
- IC50 [2]: 7.3 µM
SMILES: O=c1cnc2cccc([N+](=O)[O-])c2[nH]1
- CC50 (HepG2 [3]): 125 µM

- IC50 (Leishmania infantum): 23.4 µM
- IC50 [2]: 38.3 µM
SMILES: O=c1cc(CO)c2cccc([N+](=O)[O-])c2[nH]1
- CC50 (HepG2 [3]): > 100 µM

- Activity [1]: -0.58 V
- IC50 (Leishmania infantum): 25.2 µM
- IC50 [2]: 29.1 µM
SMILES: Cc1ccc([N+](=O)[O-])c2[nH]c(=O)ccc12
- CC50 (HepG2 [3]): > 100 µM

- Activity [1]: -1.1 V
- IC50 (Leishmania infantum): > 100 µM
- IC50 [2]: > 50 µM
SMILES: Nc1ccc2cccnc2c1[N+](=O)[O-]
- CC50 (HepG2 [3]): > 100 µM

- fraction unbound at 4 h (serum albumin [4]): 0.276
- logFu (Albumin): -0.56
- fraction unbound at 4 h (serum albumin [5]): 0.276
SMILES: NC(=O)N1c2ccccc2C=Cc2ccccc21 [CARBAMAZEPINE]

- Activity [1]: -0.86 V
- IC50 (Leishmania infantum): > 100 µM
- IC50 [2]: 10.8 µM
SMILES: CC(=O)Nc1ccc2cccnc2c1[N+](=O)[O-]
- CC50 (HepG2 [3]): > 100 µM

- IC50 (Leishmania infantum): 3.4 µM
- IC50 [2]: 0.4 µM
- IC50 (Leishmania donovani [6]): > 50 µM
SMILES: CSc1ccc(OCc2ncc([N+](=O)[O-])n2C)cc1 [FEXINIDAZOLE]
- CC50 (HepG2 [3]): > 200 µM
- CC50 (THP-1): > 62.5 µM

- IC50 (Leishmania infantum): > 50 µM
- IC50 [2]: > 50 µM
SMILES: Nc1cccc2cc(Br)c(=O)[nH]c12
- CC50 (HepG2 [3]): > 100 µM

- Activity [1]: -0.53 V
- IC50 (Leishmania infantum): 10.2 µM
- IC50 [2]: 20.9 µM
SMILES: Cc1cc(=O)[nH]c2c([N+](=O)[O-])cccc12
- CC50 (HepG2 [3]): 110 µM
